In ChEMBL document CHEMBL3392953, “Synthesis and biological evaluation of furanoallocolchicinoids” (J Med Chem, 2015):

How the values were obtained:
ASPC1 [1] = assay: Cytotoxicity against human AsPC1 cells after 72 hrs by MTT assay; format: functional, cell-based; details: ASPC1, 72 h
How it was run: (§1)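 Cells seeded at 3x10^5 cells/mL 24 h before assay (HEK293, AsPC-1 in DMEM; Jurkat, W1308 in RPMI-1640; 10% FCS, 2-ME). Tenfold dilutions from […] to 1 nM added; untreated cells as controls. 72 h incubation, MTT 250 µg/ml added for last 6 h, formazan dissolved in DMSO, OD read. IC50 from titration curves; inhibition index = 1 − OD(treated)/OD(control).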

HEK293 [2] = assay: Cytotoxicity against HEK293 cells after 72 hrs by MTT assay; format: functional, cell-based; details: Homo sapiens, HEK293, 72 h; how it was run: as §1
Jurkat [3] = assay: Cytotoxicity against human Jurkat cells after 72 hrs by MTT assay; format: functional, cell-based; how it was run: as §1
[4] = Cytotoxicity against mouse W1308 cells after 72 hrs by MTT assay; format: functional, cell-based; details: W1308, 72 h; how it was run: as §1
ASPC1 [5] = assay: Growth inhibition of human AsPC1 cells at 100 uM after 72 hrs by MTT assay; format: functional; details: ASPC1, 72 h, read-out: GI
HEK293 [6] = assay: Growth inhibition of HEK293 cells at 100 uM after 72 hrs by MTT assay; format: functional; details: Homo sapiens, HEK293, 72 h; read-out: GI
Jurkat [7] = assay: Growth inhibition of human Jurkat cells at 100 uM after 72 hrs by MTT assay; format: functional; details: read-out: GI
[8] = Growth inhibition of mouse W1308 cells at 100 uM after 72 hrs by MTT assay; format: functional; details: W1308, 72 h, read-out: GI
Mus musculus [9] = assay: Toxicity in C57BL/6 mouse assessed as interphase microtubule de-stabilizing activity by measuring leakage of rhodamine through the gut at 1 mg/kg, iv co-administered with rhodamine B by fluorimetry; format: organism-based; parameters: dose 1 mg/kg, route intravenous; details: in vivo
How it was run: (§2)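 Intact mice, 6–8 wk, 3 per group; compound dissolved in DMSO at 20 mM, 4 µl diluted into 200 µl saline (1 mg/kg), mixed with 50 µl rhodamine B, single i.v. injection; controls DMSO plus rhodamine B. Killed 4 h later; organs cut, extracted in 0.3N acid in ethanol 2 h at 37 °C, centrifuged, supernatant fluorescence read with 540 nm filter.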

Mus musculus [10] = assay: Toxicity in C57BL/6 mouse assessed as interphase microtubule de-stabilizing activity by measuring influx of rhodamine in to heart at 1 mg/kg, iv co-administered with rhodamine B by fluorimetry; format: organism-based; parameters: dose 1 mg/kg, route intravenous; details: in vivo; how it was run: as §2
Mus musculus [11] = assay: Toxicity in C57BL/6 mouse assessed as interphase microtubule de-stabilizing activity by measuring influx of rhodamine in to spleen at 1 mg/kg, iv co-administered with rhodamine B by fluorimetry; format: organism-based; parameters: dose 1 mg/kg, route intravenous; details: in vivo; how it was run: as §2
[12] = Reduction in blood-brain barrier permeability in […]; format: ADME, tissue-based, C57BL/6, Endothelial cell; parameters: scale not given: the % may be the effect or the level left; details: mouse; how it was run: as §2
[13] = Inhibition of lamb brain tubulin polymerization assessed as reduction in microtubule assembly by spectrophotometry; parameters: species or system Ovis aries
How it was run: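 Tubulin purified from lamb brain by ammonium sulfate fractionation and ion-exchange chromatography. Assembly in 20 mM sodium phosphate, 1 mM EGTA, 10 mM MgCl2, 3.4 M glycerol, 1 mM GTP, pH 6.5, started by warming to 37 °C; turbidity followed at 350 nm over time. Inhibition plotted against ligand:tubulin molar ratio.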

`COc1cc2c(c(OC)c1OC)-c1cc3cc(-c4ccccc4)oc3cc1[C@@H](NC(C)=O)CC2` showed an IC50 (ASPC1 [1]) of 20 µM, an IC50 (HEK293 [2]) of 4 µM and an IC50 (Jurkat [3]) of 4 µM. For the same molecule, the IC50 [4] was 8 µM.

In the case of `COc1cc2c(c(OC)c1OC)-c1cc3cc(CCO)oc3cc1[C@@H](NC(C)=O)CC2`, the IC50 (ASPC1 [1]) is reported as 2 µM, the IC50 (HEK293 [2]) is reported as 1 µM and the IC50 (Jurkat [3]) is reported as 1 µM. The IC50 [4] was 1 µM, the inhibition of growth at 100 µM (ASPC1 [5]) was 50% and the inhibition of growth at 100 µM (HEK293 [6]) was 50%. For the same molecule, the inhibition of growth at 100 µM (Jurkat [7]) was 50% and the inhibition of growth at 100 µM [8] was 50%.

For `COc1ccc(/C=C\c2cc(OC)c(OC)c(OC)c2)cc1O` [COMBRETASTATIN A4], the Activity (Mus musculus [9]) was “Toxic”, the Activity (Mus musculus [10]) was “Toxic” and the Activity (Mus musculus [11]) was “Toxic”. The Activity [12] was 40% and the ligand/tubulin molar ratio [13] was 0.09.
